What was measured:
Format in all cases: functional, cell-based
[1] = Cytotoxicity against human Bel7402 cells after 3 days by MTT assay; settings: Bel-7402, 72 h
Procedure, shortened: (§1)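 MCF-7, HeLa and BEL-7402 cells were grown in RPMI 1640 with 10% heat-inactivated FBS, 1 mM glutamine and penicillin/streptomycin at 37 °C under 5% CO2. They were exposed to compound for 3 days, then read by MTT at 570 nm. Viability was taken as treated/control absorbance, and IC50 was derived from it. Values are mean SD of three independent experiments.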

HeLa = test: Cytotoxicity against human HeLa cells after 3 days by MTT assay; settings: 72 h; procedure, shortened: as §1
MCF7 = test: Cytotoxicity against human MCF7 cells after 3 days by MTT assay; settings: MCF7, 72 h; procedure, shortened: as §1

SMILES | IC50 [1] [µM] | IC50 (HeLa) [µM] | IC50 (MCF7) [µM]
O=C(N[C@@H](COC(=O)[C@@H](Cc1ccccc1)NC(=O)n1cncn1)Cc1ccccc1)c1ccccc1 | 95.7 | 91.2 | 89
CS(=O)(=O)N[C@H](Cc1ccccc1)C(=O)OC[C@H](Cc1ccccc1)NC(=O)c1ccccc1 | 37 | 22.1 | 21.9
O=C(N[C@H](COC(=O)[C@@H](Cc1ccccc1)NC(=O)c1cccs1)Cc1ccccc1)c1ccccc1 | > 100 | > 100 | > 100
O=C(N[C@H](COC(=O)[C@H](Cc1ccccc1)NC(=O)c1ccncc1)Cc1ccccc1)c1ccccc1 | > 100 | > 100 | > 100
O=C(N[C@@H](COC(=O)[C@@H](Cc1ccccc1)NC(=O)c1ccncc1)Cc1ccccc1)c1ccccc1 | 64.7 | 89.7 | 53.6
O=C(N[C@H](COC(=O)[C@H](Cc1ccccc1)NC(=O)n1cncn1)Cc1ccccc1)c1ccccc1 | > 100 | > 100 | > 100
O=C(N[C@H](COC(=O)[C@@H](Cc1ccccc1)NC(=O)c1cccnc1)Cc1ccccc1)c1ccccc1 (single isomer, unassigned) | 16.6 | 24.9 | 16.7
O=C(N[C@@H](COC(=O)[C@@H](Cc1ccccc1)NC(=O)c1cccnc1)Cc1ccccc1)c1ccccc1 | > 100 | > 100 | > 100
O=C(N[C@H](COC(=O)[C@H](Cc1ccccc1)NC(=O)c1cccs1)Cc1ccccc1)c1ccccc1 | > 100 | > 100 | > 100
CS(=O)(=O)N[C@H](Cc1ccccc1)C(=O)OC[C@@H](Cc1ccccc1)NC(=O)c1ccccc1 | 52.2 | 64 | 60
O=C(N[C@H](COC(=O)[C@@H](Cc1ccccc1)NC(=O)n1cncn1)Cc1ccccc1)c1ccccc1 (single isomer, unassigned) | 82.1 | 78.9 | 67.5
O=C(N[C@H](COC(=O)[C@H](Cc1ccccc1)NC(=O)n1ccnc1)Cc1ccccc1)c1ccccc1 | > 100 | > 100 | > 100
O=C(N[C@@H](COC(=O)[C@H](Cc1ccccc1)NC(=O)n1ccnc1)Cc1ccccc1)c1ccccc1 (single isomer, unassigned) | > 100 | > 100 | > 100
Cc1ccc(S(=O)(=O)N[C@@H](Cc2ccccc2)C(=O)OC[C@@H](Cc2ccccc2)NC(=O)c2ccccc2)cc1 | 54.3 | 41.9 | 28.6
O=C(N[C@@H](COC(=O)[C@H](Cc1ccccc1)NC(=O)c1ccco1)Cc1ccccc1)c1ccccc1 (single isomer, unassigned) | > 100 | > 100 | > 100
O=C(N[C@H](COC(=O)[C@@H](Cc1ccccc1)NC(=O)n1ccnc1)Cc1ccccc1)c1ccccc1 (single isomer, unassigned) | 78.4 | 72.5 | 66.2

SMILES | IC50 [1] [µM] | IC50 (HeLa) [µM] | IC50 (MCF7) [µM]
O=C(N[C@@H](COC(=O)[C@@H](Cc1ccccc1)NC(=O)n1ccnc1)Cc1ccccc1)c1ccccc1 | 91.1 | 79.1 | 87.2
CS(=O)(=O)N[C@@H](Cc1ccccc1)C(=O)OC[C@H](Cc1ccccc1)NC(=O)c1ccccc1 | 70.4 | 93.9 | 76.3
O=C(N[C@@H](COC(=O)[C@H](Cc1ccccc1)NC(=O)c1cccnc1)Cc1ccccc1)c1ccccc1 (single isomer, unassigned) | > 100 | > 100 | > 100
O=C(N[C@H](COC(=O)[C@@H](Cc1ccccc1)NC(=O)c1ccco1)Cc1ccccc1)c1ccccc1 (single isomer, unassigned) | > 100 | > 100 | > 100
Cc1ccc(S(=O)(=O)N[C@@H](Cc2ccccc2)C(=O)OC[C@H](Cc2ccccc2)NC(=O)c2ccccc2)cc1 | 50 | 37.6 | 61.1
O=C(N[C@@H](COC(=O)[C@H](Cc1ccccc1)NC(=O)n1cncn1)Cc1ccccc1)c1ccccc1 (single isomer, unassigned) | > 100 | > 100 | > 100
CS(=O)(=O)N[C@@H](Cc1ccccc1)C(=O)OC[C@@H](Cc1ccccc1)NC(=O)c1ccccc1 | > 100 | > 100 | > 100
O=C(N[C@H](COC(=O)[C@H](Cc1ccccc1)NC(=O)c1ccco1)Cc1ccccc1)c1ccccc1 | > 100 | > 100 | > 100
O=C(N[C@@H](COC(=O)[C@H](Cc1ccccc1)NC(=O)c1ccncc1)Cc1ccccc1)c1ccccc1 (single isomer, unassigned) | > 100 | > 100 | 64.8
O=C(N[C@@H](COC(=O)[C@@H](Cc1ccccc1)NC(=O)c1ccco1)Cc1ccccc1)c1ccccc1 | > 100 | > 100 | > 100
O=C(N[C@H](COC(=O)[C@H](Cc1ccccc1)NC(=O)c1cccnc1)Cc1ccccc1)c1ccccc1 | > 100 | > 100 | > 100
Cc1ccc(S(=O)(=O)N[C@H](Cc2ccccc2)C(=O)OC[C@@H](Cc2ccccc2)NC(=O)c2ccccc2)cc1 | 22.2 | 31.6 | 36.7
O=C(N[C@@H](COC(=O)[C@@H](Cc1ccccc1)NC(=O)c1cccs1)Cc1ccccc1)c1ccccc1 | > 100 | > 100 | > 100
O=C(N[C@H](COC(=O)[C@@H](Cc1ccccc1)NC(=O)c1ccncc1)Cc1ccccc1)c1ccccc1 (single isomer, unassigned) | 19.3 | 33.8 | 15.3
O=C(N[C@@H](COC(=O)[C@H](Cc1ccccc1)NC(=O)c1cccs1)Cc1ccccc1)c1ccccc1 | > 100 | > 100 | > 100

— ChEMBL document CHEMBL3763127, “Design, synthesis and biological evaluation of novel asperphenamate derivatives” (Eur J Med Chem, 2016)
